Laboratory results as given in ChEMBL document CHEMBL5058577, “EUbOPEN Chemogenomics Library 2 (Multiplex)” (2022).

Tested on: U2OS
Assay: Multiplex assay against U2OS
Format: toxicity, cell-based
Details: human
Outline: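 Phenotypes for tubulin, mitochondrial mass and membrane permeability are expressed as per cents of healthy-nucleus cells. Cells were stained live at seeding with Hoechst33342, BioTracker Green Microtubule Cytoskeleton Dye, MitoTracker Red and Annexin V Alexa Fluor 680, then imaged after compound addition on a CQ1 microscope at 37°C and 5% CO2. Machine-learning gating in CellPathfinder separated Hoechst high-intensity objects from normal cells, divided normal cells by nuclear state (healthy, pyknosed, fragmented) and divided pyknosed cells into mitotic or apoptotic.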

[1] = 12 h, 1 µM, compound concentration 1 uM, replicate 1
[2] = 12 h, 1 µM, compound concentration 1 uM, replicate 2
[3] = 12 h, 10 µM, compound concentration 10 uM, replicate 1
[4] = 12 h, 10 µM, compound concentration 10 uM, replicate 2
[5] = 24 h, 1 µM, compound concentration 1 uM, replicate 1
[6] = 24 h, 1 µM, compound concentration 1 uM, replicate 2
[7] = 24 h, 10 µM, compound concentration 10 uM, replicate 1
[8] = 24 h, 10 µM, compound concentration 10 uM, replicate 2
[9] = 48 h, 1 µM, compound concentration 1 uM, replicate 1
[10] = 48 h, 1 µM, compound concentration 1 uM, replicate 2
[11] = 48 h, 10 µM, compound concentration 10 uM, replicate 1
[12] = 48 h, 10 µM, compound concentration 10 uM, replicate 2

Compound: CC(C)COc1ccc(CNC(=O)N(Cc2ccc(F)cc2)C2CCN(C)CC2)cc1 [PIMAVANSERIN]
- Population Apoptotic (%) [1]: 84%
- Population Fragmented Nuclei (%) [1]: 23%
- Population Healthy Nuclei (%) [1]: 67%
- Population Hoechst High Intensity Objects (%) [1]: 2%
- Population Membrane Permeable-Phenotype (%) [1]: 6%
- Population Mitochondria Different-Phenotype (%) [1]: 3%
- Population Mitotic Cells (%) [1]: 16%
- Population Normal (%) [1]: 97%
- Population Pyknosed Nuclei (%) [1]: 9%
- Population Tubulin-Different-Phenotype (%) [1]: 5%
- Total Cell Count [1]: 265
- Population Apoptotic (%) [2]: 100%
- Population Fragmented Nuclei (%) [2]: 11%
- Population Healthy Nuclei (%) [2]: 80%
- Population Hoechst High Intensity Objects (%) [2]: 0%
- Population Mitochondria Different-Phenotype (%) [2]: 4%
- Population Mitotic Cells (%) [2]: 0%
- Population Normal (%) [2]: 99%
- Population Pyknosed Nuclei (%) [2]: 7%
- Population Tubulin-Different-Phenotype (%) [2]: 6%
- Total Cell Count [2]: 136
- Population Apoptotic (%) [3]: 67%
- Population Fragmented Nuclei (%) [3]: 23%
- Population Healthy Nuclei (%) [3]: 48%
- Population Hoechst High Intensity Objects (%) [3]: 5%
- Population Membrane Permeable-Phenotype (%) [3]: 48%
- Population Mitochondria Different-Phenotype (%) [3]: 73%
- Population Mitotic Cells (%) [3]: 32%
- Population Normal (%) [3]: 94%
- Population Pyknosed Nuclei (%) [3]: 27%
- Population Tubulin-Different-Phenotype (%) [3]: 77%
- Total Cell Count [3]: 202
- Population Apoptotic (%) [4]: 71%
- Population Fragmented Nuclei (%) [4]: 18%
- Population Healthy Nuclei (%) [4]: 54%
- Population Hoechst High Intensity Objects (%) [4]: 4%
- Population Membrane Permeable-Phenotype (%) [4]: 26%
- Population Mitochondria Different-Phenotype (%) [4]: 70%
- Population Mitotic Cells (%) [4]: 28%
- Population Normal (%) [4]: 95%
- Population Pyknosed Nuclei (%) [4]: 26%
- Population Tubulin-Different-Phenotype (%) [4]: 52%
- Total Cell Count [4]: 124
- Population Apoptotic (%) [5]: 92%
- Population Fragmented Nuclei (%) [5]: 22%
- Population Healthy Nuclei (%) [5]: 67%
- Population Hoechst High Intensity Objects (%) [5]: 2%
- Population Membrane Permeable-Phenotype (%) [5]: 10%
- Population Mitochondria Different-Phenotype (%) [5]: 4%
- Population Mitotic Cells (%) [5]: 7%
- Population Normal (%) [5]: 97%
- Population Pyknosed Nuclei (%) [5]: 9%
- Population Tubulin-Different-Phenotype (%) [5]: 6%
- Total Cell Count [5]: 294
- Population Apoptotic (%) [6]: 78%
- Population Fragmented Nuclei (%) [6]: 11%
- Population Healthy Nuclei (%) [6]: 80%
- Population Hoechst High Intensity Objects (%) [6]: 1%
- Population Membrane Permeable-Phenotype (%) [6]: 11%
- Population Mitochondria Different-Phenotype (%) [6]: 8%
- Population Mitotic Cells (%) [6]: 21%
- Population Normal (%) [6]: 98%
- Population Pyknosed Nuclei (%) [6]: 8%
- Total Cell Count [6]: 163
- Population Apoptotic (%) [7]: 88%
- Population Fragmented Nuclei (%) [7]: 28%
- Population Healthy Nuclei (%) [7]: 40%
- Population Hoechst High Intensity Objects (%) [7]: 10%
- Population Membrane Permeable-Phenotype (%) [7]: 32%
- Population Mitochondria Different-Phenotype (%) [7]: 67%
- Population Mitotic Cells (%) [7]: 11%
- Population Normal (%) [7]: 89%
- Population Pyknosed Nuclei (%) [7]: 31%
- Population Tubulin-Different-Phenotype (%) [7]: 49%
- Total Cell Count [7]: 214
- Population Apoptotic (%) [8]: 79%
- Population Fragmented Nuclei (%) [8]: 16%
- Population Healthy Nuclei (%) [8]: 50%
- Population Hoechst High Intensity Objects (%) [8]: 3%
- Population Membrane Permeable-Phenotype (%) [8]: 30%
- Population Mitochondria Different-Phenotype (%) [8]: 75%
- Population Mitotic Cells (%) [8]: 20%
- Population Normal (%) [8]: 96%
- Population Pyknosed Nuclei (%) [8]: 33%
- Total Cell Count [8]: 135
- Population Apoptotic (%) [9]: 87%
- Population Fragmented Nuclei (%) [9]: 19%
- Population Healthy Nuclei (%) [9]: 68%
- Population Hoechst High Intensity Objects (%) [9]: 2%
- Population Membrane Permeable-Phenotype (%) [9]: 6%
- Population Mitochondria Different-Phenotype (%) [9]: 5%
- Population Mitotic Cells (%) [9]: 12%
- Population Normal (%) [9]: 97%
- Population Pyknosed Nuclei (%) [9]: 12%
- Population Tubulin-Different-Phenotype (%) [9]: 4%
- Total Cell Count [9]: 393
- Population Apoptotic (%) [10]: 92%
- Population Fragmented Nuclei (%) [10]: 12%
- Population Healthy Nuclei (%) [10]: 76%
- Population Hoechst High Intensity Objects (%) [10]: 1%
- Population Membrane Permeable-Phenotype (%) [10]: 5%
- Population Mitotic Cells (%) [10]: 7%
- Population Normal (%) [10]: 98%
- Population Pyknosed Nuclei (%) [10]: 11%
- Population Tubulin-Different-Phenotype (%) [10]: 2%
- Total Cell Count [10]: 234
- Population Apoptotic (%) [11]: 98%
- Population Fragmented Nuclei (%) [11]: 38%
- Population Healthy Nuclei (%) [11]: 19%
- Population Hoechst High Intensity Objects (%) [11]: 13%
- Population Membrane Permeable-Phenotype (%) [11]: 40%
- Population Mitochondria Different-Phenotype (%) [11]: 56%
- Population Mitotic Cells (%) [11]: 1%
- Population Normal (%) [11]: 86%
- Population Pyknosed Nuclei (%) [11]: 42%
- Population Tubulin-Different-Phenotype (%) [11]: 54%
- Total Cell Count [11]: 222
- Population Apoptotic (%) [12]: 95%
- Population Healthy Nuclei (%) [12]: 15%
- Population Hoechst High Intensity Objects (%) [12]: 8%
- Population Membrane Permeable-Phenotype (%) [12]: 66%
- Population Mitochondria Different-Phenotype (%) [12]: 80%
- Population Mitotic Cells (%) [12]: 4%
- Population Normal (%) [12]: 91%
- Population Pyknosed Nuclei (%) [12]: 45%
- Population Tubulin-Different-Phenotype (%) [12]: 71%
- Total Cell Count [12]: 146
